Bioassay records: PubChem BioAssay, Broad Institute
Only some compounds are listed: those with a hit (about 3.5% of all), similar ones and a draw of the others.
Ecoli rRNA inh = inhibitors of bacterial rRNA selective over humanized ribosomes. AID 720706. GFP signal change (wild-type ribosome), % (concentration not given with the values). E. coli WT GFP vs humanized-ribosome RFP mutants, fluorescence, 24 h; active compounds read low; DMSO median 0, no signal -100. actives 1.6% (n = 350,000);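 active means significant combined selectivity score with lowered wild-type GFP, culture density cut under 30%, mutant RFP and density less affected; inactive means any of these conditions unmet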
HIV Env fusion = inhibitors of HIV Env-mediated cell fusion; HeLa-JRFL Env/CEM21 cell fusion, luciferase; inhibition, % at 12.3 µM; actives 1.1% (n = 360,000);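 active means mean replicate inhibition score of at least 50 and every replicate individually at or above 50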;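 further: 0% = plate neutral controls and 100% = maraviroc near 300 nM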
Cneo AK release = Cryptococcus neoformans lysis via adenylate kinase release | lysis activity, % at 15 µM | actives 0.2% (n = 360,000) | AID 651654 | C. neoformans lysis, adenylate kinase release luminescence, 4 h; normalised: neutral wells 0, clomiphene wells 100;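 active means mean lysis activity across replicates of at least 80%, whatever share of replicates individually reach that level; inactive means mean lysis activity below 80%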
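Assay system: Cryptococcus neoformans yeast cells / Dosing: single-point compound dose / Timing: 4 h at 37 °C static, read 1 h later / Measured by: luminescence of released adenylate kinase using an AK detection reagent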
PGC1a acetyl inh = modulators of PGC1a acetylation. U2OS PGC1a acetylation, AlphaScreen anti-acetyl-lysine; with virally co-expressed GCN5 acetyltransferase. AID 651687. inhibition, % at 15.6 µM. actives 0.17% (n = 350,000);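 active means every replicate shows inhibition of at least 40%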;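 further: 0% = neutral control wells and 100% = positive control wells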
ERAP1 inh = blocks human ERAP1 aminopeptidase activity; Q9NZ08; recombinant ERAP1, Leu-AMC fluorescence, 60 min; inhibition, % at 10.7 µM; actives 0.15% (n = 340,000); AID 652197;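 active means mean replicate inhibition of at least 30%, or all replicates individually reaching that 30% level; inactive means mean below 30% and not every replicate reaching it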;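 further: 0% = neutral control wells and 100% = L-leucinethiol positive control wells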
Target sequence (Q9NZ08 whole entry, looked up): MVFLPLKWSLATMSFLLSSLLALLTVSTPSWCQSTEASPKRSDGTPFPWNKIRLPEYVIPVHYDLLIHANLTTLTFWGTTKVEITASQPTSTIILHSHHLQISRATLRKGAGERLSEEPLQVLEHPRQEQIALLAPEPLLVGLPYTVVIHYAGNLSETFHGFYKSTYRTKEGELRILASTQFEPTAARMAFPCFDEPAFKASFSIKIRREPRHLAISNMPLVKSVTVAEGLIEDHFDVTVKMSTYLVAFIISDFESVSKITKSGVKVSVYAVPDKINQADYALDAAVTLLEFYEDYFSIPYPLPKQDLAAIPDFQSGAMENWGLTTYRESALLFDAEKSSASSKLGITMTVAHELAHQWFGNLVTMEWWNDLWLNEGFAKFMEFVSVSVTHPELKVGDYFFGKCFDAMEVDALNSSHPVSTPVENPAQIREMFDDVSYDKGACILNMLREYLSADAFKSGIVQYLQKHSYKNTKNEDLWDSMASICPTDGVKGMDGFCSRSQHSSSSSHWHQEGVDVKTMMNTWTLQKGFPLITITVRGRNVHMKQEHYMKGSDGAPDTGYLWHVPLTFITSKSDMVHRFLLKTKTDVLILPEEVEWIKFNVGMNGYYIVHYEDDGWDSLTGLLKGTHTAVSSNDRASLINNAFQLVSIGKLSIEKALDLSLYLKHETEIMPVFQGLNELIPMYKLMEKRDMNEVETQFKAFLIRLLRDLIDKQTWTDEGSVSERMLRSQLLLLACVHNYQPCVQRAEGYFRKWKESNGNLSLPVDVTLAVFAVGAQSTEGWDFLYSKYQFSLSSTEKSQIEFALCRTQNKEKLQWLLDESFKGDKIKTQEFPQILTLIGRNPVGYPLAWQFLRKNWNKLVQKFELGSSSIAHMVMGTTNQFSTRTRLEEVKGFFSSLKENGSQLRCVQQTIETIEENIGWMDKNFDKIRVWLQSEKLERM
FGF22 binding = FGF22 (human) thermal shift binding; Q9HCT0; recombinant FGF22 thermal shift, SYPRO orange fluorescence; percent of sucrose octasulfate shift, DMSO zero; activity (Tm shift, normalised), % at 9.99 µM; actives 1.5% (n = 340,000); AID 651658;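 active means mean Tm shift, scaled 0 neutral to 100 positive control, at about 1.3% or above, every replicate too, limit read from the data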
The depositor's hits bear a star; [ ] = dose if it differs, or a comment.

`Cc1nn(C)c(C)c1/C=C/C(=O)c1ccc(Cl)cc1Cl` gave Ecoli rRNA inh -22, HIV Env fusion 56*, ERAP1 inh -2 and FGF22 binding 0.
`CCC(=O)N1N=C(c2ccc(Cl)cc2)CC1c1ccco1` (stereo unspecified) gave Ecoli rRNA inh -28*, HIV Env fusion 6, PGC1a acetyl inh -4, ERAP1 inh 5 and FGF22 binding 0.
For COC[C@@H]1CCCN1c1ccc2c(c1)O[C@H](COCc1ccccc1)CN([C@H](C)c1ccccc1)S2(=O)=O the results were Ecoli rRNA inh 3, HIV Env fusion 9, ERAP1 inh 7 and FGF22 binding 0.
Screening CCCCCNC(=O)C(c1ccncc1)n1c(=O)c(-c2cc3ccccc3[nH]2)nc2ccccc21 (stereo unspecified) returned Ecoli rRNA inh -45, HIV Env fusion 75* and FGF22 binding 0.
Screening CCOc1ccccc1NC(=O)Nc1ccc2c(c1)OCO2 returned Ecoli rRNA inh 0, HIV Env fusion -5, Cneo AK release -4, ERAP1 inh -1 and FGF22 binding 0.
For C[C@@H]1CCCCO[C@@H](CN(C)C(=O)Cc2ccccc2)[C@@H](C)CN([C@H](C)CO)C(=O)c2cc(NC(=O)Nc3cccc4ccccc34)ccc2O1 the results were Ecoli rRNA inh 2, HIV Env fusion 1[16.7 µM], Cneo AK release 2, PGC1a acetyl inh 14, ERAP1 inh 0 and FGF22 binding -1.
Screening CN(Cc1cccc(F)c1)C(=O)CN1CCN(S(=O)(=O)c2ccc3c(c2)OCCCO3)CC1 returned Ecoli rRNA inh -9, HIV Env fusion 9, Cneo AK release -3, PGC1a acetyl inh -5, ERAP1 inh 2 and FGF22 binding 0.
Screening COc1ccc(CCNc2ccc(C(CC(N)=O)NC(=O)c3ccc(Br)cc3)cc2[N+](=O)[O-])cc1 (stereo unspecified) returned Ecoli rRNA inh 5, HIV Env fusion 10, Cneo AK release -3, ERAP1 inh 0 and FGF22 binding 0.
`COc1ccc(C#Cc2ccc3c(c2)O[C@H](CN(C)C(C)=O)[C@@H](C)CN([C@@H](C)CO)S3(=O)=O)cc1` gave Ecoli rRNA inh -15, HIV Env fusion 27[16.7 µM], Cneo AK release 98*, PGC1a acetyl inh 11, ERAP1 inh -1 and FGF22 binding 0.
Screening COc1cc(C(=O)N2CCN(c3ccccc3)CC2)c([N+](=O)[O-])cc1OC returned Ecoli rRNA inh -2, HIV Env fusion -7, Cneo AK release -2, PGC1a acetyl inh 12, ERAP1 inh 1 and FGF22 binding 43*.
Screening O=C(c1ccccc1Cl)N1CCNCC1 returned PGC1a acetyl inh 67*.
CCOc1c(C)cnc2c1c(=O)n(Cc1cccc(Cl)c1)c(=O)n2C was read as Ecoli rRNA inh 15, HIV Env fusion 6, Cneo AK release -2, PGC1a acetyl inh -5, ERAP1 inh -1 and FGF22 binding 0.
For CCN(CC(=O)Nc1ccc(C)c(F)c1)CC(=O)NC(C)(C)C the results were Ecoli rRNA inh -2, HIV Env fusion 21, ERAP1 inh -4 and FGF22 binding 43*.
`CCc1cc(C(=O)OC)c(NC(=O)c2ccoc2C)s1` gave Ecoli rRNA inh 7, HIV Env fusion 17, Cneo AK release 3, ERAP1 inh 4 and FGF22 binding 0.
For Cc1cccc(C)c1NC(=O)CN(C)c1ccc(C(F)(F)F)cn1 the results were Ecoli rRNA inh 9, HIV Env fusion 3, PGC1a acetyl inh 4, ERAP1 inh -3 and FGF22 binding 43*.
Screening CCOc1ccccc1N(C(=O)Nc1ccc(Cl)cc1)C1=NCCS1 returned Ecoli rRNA inh -21*, HIV Env fusion -23, Cneo AK release -5, PGC1a acetyl inh 57 and ERAP1 inh 5.
Screening O=S(=O)(c1ccccc1)c1cnn(-c2ccccc2)c1-c1ccc(Cl)cc1 returned HIV Env fusion -1, Cneo AK release -1 and PGC1a acetyl inh -13.
For COc1ccccc1NC(=O)CSC1=NC(=O)C(NC(C)=O)C(=O)N1 (stereo unspecified) the results were Cneo AK release 1 and PGC1a acetyl inh -1.
For COc1ccc2c(c1)cc(C(=O)N[C@H](C(=O)N1CCC[C@H]1C(=O)O)C(C)C)n2C the results were Ecoli rRNA inh -3, Cneo AK release 2, PGC1a acetyl inh 0, ERAP1 inh -2 and FGF22 binding 0.
Screening C[C@@H]1ON(C)[C@H]2C[C@H]3c4cc(-c5ccc6c(c5)OCO6)ccc4CCN3C[C@@H]12 returned Ecoli rRNA inh 12, HIV Env fusion 17, ERAP1 inh 6 and FGF22 binding 0.
For Cc1ccc(OCC(=O)N/N=C\c2ccc(O)c([N+](=O)[O-])c2)c([N+](=O)[O-])c1 the results were Ecoli rRNA inh 12, HIV Env fusion 11, ERAP1 inh -3 and FGF22 binding 0.
Screening COc1ccc(C2=Nc3ccccc3N(C(=O)Cc3cc(OC)cc(OC)c3)C2C(=O)NC(C)(C)C)cc1 (stereo unspecified) returned Ecoli rRNA inh 2, HIV Env fusion 55*, ERAP1 inh 6 and FGF22 binding 0.
`Cc1noc(C)c1S(=O)(=O)N(C)C[C@H]1OCCCC[C@@H](C)Oc2ccc(NC(=O)Nc3ccc4c(c3)OCO4)cc2C(=O)N([C@@H](C)CO)C[C@H]1C` gave Ecoli rRNA inh -1, HIV Env fusion -4[16.7 µM], Cneo AK release -3, PGC1a acetyl inh 12 and FGF22 binding 0.
`Cc1noc(C)c1S(=O)(=O)Nc1ccc2c(c1)C(=O)N([C@H](C)CO)C[C@H](C)[C@H](CN(C)S(=O)(=O)c1cccs1)O2` gave Ecoli rRNA inh -4, HIV Env fusion 19[16.7 µM], Cneo AK release 0, PGC1a acetyl inh 3, ERAP1 inh -1 and FGF22 binding 0.
Screening CCN(C[C@@H]1[C@@H](c2ccccc2)[C@H](CO)N1C(=O)C1CC1)C(=O)NC1CCCC1 returned Ecoli rRNA inh -2, Cneo AK release 0, PGC1a acetyl inh 10, ERAP1 inh -2 and FGF22 binding 0.
For CCOc1ccc(NC(C)=O)cc1[N+](=O)[O-] the results were Ecoli rRNA inh 14, HIV Env fusion -6, ERAP1 inh -2 and FGF22 binding 43*.
CN(CCOc1ccc(Cl)c(Cl)c1)Cc1ccccc1 was read as Ecoli rRNA inh -30*, HIV Env fusion -2, Cneo AK release 0, PGC1a acetyl inh 8, ERAP1 inh 0 and FGF22 binding 0.
`Cc1ccc(/C=N/Nc2ccc(C(=O)O)cc2)s1` gave Ecoli rRNA inh -1, HIV Env fusion 64*, Cneo AK release -5, PGC1a acetyl inh 2, ERAP1 inh -21 and FGF22 binding 42.
For CCOC(=O)C1=C(C)NC(C)=C(C(=O)OCC)C1C the results were Ecoli rRNA inh -12, HIV Env fusion -21, ERAP1 inh 34* and FGF22 binding 0.
